# In ChEMBL document CHEMBL1165950, “Design and synthesis of new potent anticancer pyrazoles with high FLT3 kinase inhibitory selectivity” (Bioorg Med Chem, 2010):
# Columns and labels:
# Format in all cases: functional
# SF-539 = assay: Cytotoxicity against human SF539 cells assessed as cell growth at 10 uM; settings: read-out: Activity
# How it was run: (§1)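 NCI-60 screen: cells grown in RPMI 1640 with 5% FBS and 2 mM L-glutamine, plated at 5000–40,000 cells/well according to doubling time, and preincubated 24 h at 37 °C, 5% CO2. The single 10 µM dose (DMSO stock) was added, then incubated 48 h. Cells were TCA-fixed and stained with 0.4% SRB, read at 515 nm, and growth % calculated against time-zero and control plates.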
# SNB-19 = assay: Cytotoxicity against human SNB19 cells assessed as cell growth at 10 uM; settings: read-out: Activity; how it was run: as §1
# SNB-75 = assay: Cytotoxicity against human SNB75 cells assessed as cell growth at 10 uM; settings: read-out: Activity; how it was run: as §1
# U-251 = assay: Cytotoxicity against human U251 cells assessed as cell growth at 10 uM; settings: read-out: Activity; how it was run: as §1
# LOX IMVI = assay: Cytotoxicity against human LOXIMVI cells assessed as cell growth at 10 uM; settings: read-out: Activity; how it was run: as §1
# Malme-3M = assay: Cytotoxicity against human MALME-3M cells assessed as cell growth at 10 uM; settings: read-out: Activity; how it was run: as §1
# M14 = assay: Cytotoxicity against human M14 cells assessed as cell growth at 10 uM; settings: read-out: Activity; how it was run: as §1
# MDA-MB-435 = assay: Cytotoxicity against human MDA-MB-435 cells assessed as cell growth at 10 uM; settings: read-out: Activity; how it was run: as §1
# SK-MEL-2 = assay: Cytotoxicity against human SK-MEL-2 cells assessed as cell growth at 10 uM; settings: read-out: Activity; how it was run: as §1
# SK-MEL-28 = assay: Cytotoxicity against human SK-MEL-28 cells assessed as cell growth at 10 uM; settings: read-out: Activity; how it was run: as §1
# SK-MEL-5 = assay: Cytotoxicity against human SK-MEL-5 cells assessed as cell growth at 10 uM; settings: read-out: Activity; how it was run: as §1
# UACC-257 = assay: Cytotoxicity against human UACC257 cells assessed as cell growth at 10 uM; settings: read-out: Activity; how it was run: as §1
# UACC-62 = assay: Cytotoxicity against human UACC62 cells assessed as cell growth at 10 uM; settings: read-out: Activity; how it was run: as §1
# IGROV-1 = assay: Cytotoxicity against human IGROV1 cells assessed as cell growth at 10 uM; settings: read-out: Activity
# How it was run: (§2)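 Single-dose NCI-60 screen at 10 µM. Cells were grown in RPMI 1640 with 5% FBS and 2 mM L-glutamine, then treated for 48 h at 37 °C. Protein was measured by SRB staining with absorbance at 515 nm. Percentage growth was recorded, and inhibition percentage was calculated as 100 minus growth percentage.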
# OVCAR-3 = assay: Cytotoxicity against human OVCAR-3 cells assessed as cell growth at 10 uM; settings: read-out: Activity; how it was run: as §1
# OVCAR-4 = assay: Cytotoxicity against human OVCAR4 cells assessed as cell growth at 10 uM; settings: read-out: Activity; how it was run: as §1
# OVCAR-5 = assay: Cytotoxicity against human OVCAR5 cells assessed as cell growth at 10 uM; settings: read-out: Activity; how it was run: as §1
# OVCAR-8 = assay: Cytotoxicity against human OVCAR8 cells assessed as cell growth at 10 uM; settings: read-out: Activity; how it was run: as §1
# NCI/ADR-RES = assay: Cytotoxicity against human NCI/ADR-RES cells assessed as cell growth at 10 uM; settings: read-out: Activity; how it was run: as §1
# SK-OV-3 = assay: Cytotoxicity against human SKOV3 cells assessed as cell growth at 10 uM; settings: read-out: Activity; how it was run: as §1
# 786-0 = assay: Cytotoxicity against human 786-0 cells assessed as cell growth at 10 uM; settings: read-out: Activity; how it was run: as §2
# A498 = assay: Cytotoxicity against human A498 cells assessed as cell growth at 10 uM; settings: read-out: Activity; how it was run: as §2
# ACHN = assay: Cytotoxicity against human ACHN cells assessed as cell growth at 10 uM; settings: read-out: Activity; how it was run: as §2
# CAKI-1 = assay: Cytotoxicity against human Caki1 cells assessed as cell growth at 10 uM; settings: read-out: Activity; how it was run: as §2
# RXF 393 = assay: Cytotoxicity against human RXF393 cells assessed as cell growth at 10 uM; settings: read-out: Activity; how it was run: as §1
# SN12C = assay: Cytotoxicity against human SN12C cells assessed as cell growth at 10 uM; settings: read-out: Activity; how it was run: as §1
# TK-10 = assay: Cytotoxicity against human TK10 cells assessed as cell growth at 10 uM; settings: read-out: Activity; how it was run: as §1
# UO-31 = assay: Cytotoxicity against human UO31 cells assessed as cell growth at 10 uM; settings: read-out: Activity; how it was run: as §1
# PC-3 = assay: Cytotoxicity against human PC3 cells assessed as cell growth at 10 uM; settings: read-out: Activity; how it was run: as §1
# DU-145 = assay: Cytotoxicity against human DU145 cells assessed as cell growth at 10 uM; settings: read-out: Activity; how it was run: as §2
# MCF7 = assay: Cytotoxicity against human MCF7 cells assessed as cell growth at 10 uM; settings: read-out: Activity; how it was run: as §1
# MDA-MB-231 = assay: Cytotoxicity against human MDA-MB-231 cells assessed as cell growth at 10 uM; settings: read-out: Activity; how it was run: as §1
# [1] = Cytotoxicity against human Hs 578T cells assessed as cell growth at 10 uM; settings: read-out: Activity; how it was run: as §2
# BT-549 = assay: Cytotoxicity against human BT549 cells assessed as cell growth at 10 uM; settings: read-out: Activity; how it was run: as §2
# T47D = assay: Cytotoxicity against human T47D cells assessed as cell growth at 10 uM; settings: read-out: Activity; how it was run: as §1
# MDA-MB-468 = assay: Cytotoxicity against human MDA-MB-468 cells assessed as cell growth at 10 uM; settings: read-out: Activity; how it was run: as §1
# [2] = Growth inhibition of human NCI60 cells at 10 uM after 48 hrs by sulforhodamine B assay relative to control; settings: NCI60, 48 h, read-out: GI
# How it was run: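 Single-dose NCI screen at 10 µM across the 60-line panel, 48 h exposure at 37 °C after a 24 h preincubation. Adherent cells were fixed with cold TCA and stained with 0.4% SRB, and absorbance was read at 515 nm. Inhibition % was taken as 100 minus growth %, and the mean across all lines was reported.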
# CCRF-CEM = assay: Cytotoxicity against human CCRF-CEM cells assessed as cell growth at 10 uM; settings: read-out: Activity; how it was run: as §2
# HL-60(TB) = assay: Cytotoxicity against human HL-60(TB) cells assessed as cell growth at 10 uM; settings: read-out: Activity
# How it was run: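 NCI 60-cell panel screen at a single concentration of 10 µM. Cells are grown in RPMI 1640 with 5% FBS and 2 mM L-glutamine and read by SRB protein staining at 515 nm. Percent growth is measured relative to time-zero and untreated controls; inhibition % is 100 minus growth %.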
# K562 = assay: Cytotoxicity against human K562 cells assessed as cell growth at 10 uM; settings: read-out: Activity; how it was run: as §2
# MOLT-4 = assay: Cytotoxicity against human MOLT4 cells assessed as cell growth at 10 uM; settings: read-out: Activity; how it was run: as §1
# [3] = Cytotoxicity against human […] cells assessed as cell growth at 10 uM; settings: read-out: Activity; how it was run: as §1
# SR = assay: Cytotoxicity against human SR cells assessed as cell growth at 10 uM; settings: read-out: Activity; how it was run: as §1
# A549 = assay: Cytotoxicity against human A549 cells assessed as cell growth at 10 uM; settings: read-out: Activity; how it was run: as §2
# EKVX = assay: Cytotoxicity against human EKVX cells assessed as cell growth at 10 uM; settings: read-out: Activity; how it was run: as §2
# HOP-62 = assay: Cytotoxicity against human HOP62 cells assessed as cell growth at 10 uM; settings: read-out: Activity; how it was run: as §2
# HOP-92 = assay: Cytotoxicity against human HOP92 cells assessed as cell growth at 10 uM; settings: read-out: Activity; how it was run: as §2
# NCI-H226 = assay: Cytotoxicity against human NCI-H226 cells assessed as cell growth at 10 uM; settings: read-out: Activity; how it was run: as §1
# NCI-H23 = assay: Cytotoxicity against human NCI-H23 cells assessed as cell growth at 10 uM; settings: read-out: Activity; how it was run: as §1
# NCI-H322M = assay: Cytotoxicity against human NCI-H322M cells assessed as cell growth at 10 uM; settings: read-out: Activity; how it was run: as §1
# NCI-H460 = assay: Cytotoxicity against human NCI-H460 cells assessed as cell growth at 10 uM; settings: read-out: Activity; how it was run: as §1
# NCI-H522 = assay: Cytotoxicity against human NCI-H522 cells assessed as cell growth at 10 uM; settings: read-out: Activity; how it was run: as §1
# COLO 205 = assay: Cytotoxicity against human COLO205 cells assessed as cell growth at 10 uM; settings: read-out: Activity; how it was run: as §2
# HCC 2998 = assay: Cytotoxicity against human HCC2998 cells assessed as cell growth at 10 uM; settings: read-out: Activity; how it was run: as §2
# HCT-116 = assay: Cytotoxicity against human HCT116 cells assessed as cell growth at 10 uM; settings: read-out: Activity; how it was run: as §2
# HCT-15 = assay: Cytotoxicity against human HCT15 cells assessed as cell growth at 10 uM; settings: read-out: Activity; how it was run: as §2
# HT-29 = assay: Cytotoxicity against human HT-29 cells assessed as cell growth at 10 uM; settings: read-out: Activity; how it was run: as §2
# KM12 = assay: Cytotoxicity against human KM12 cells assessed as cell growth at 10 uM; settings: read-out: Activity; how it was run: as §1
# SW-620 = assay: Cytotoxicity against human SW620 cells assessed as cell growth at 10 uM; settings: read-out: Activity; how it was run: as §1
# SF-268 = assay: Cytotoxicity against human SF268 cells assessed as cell growth at 10 uM; settings: read-out: Activity; how it was run: as §1
# SF-295 = assay: Cytotoxicity against human SF295 cells assessed as cell growth at 10 uM; settings: read-out: Activity; how it was run: as §1
compound,measurement,setting,value
COc1cc(C)cc(-c2nn(CC#N)cc2-c2ccnc(-c3cccc(NC(C)=O)c3)c2)c1,growth at 10 µM,SF-539,84.5%
same,growth at 10 µM,SNB-19,89.6%
same,growth at 10 µM,SNB-75,72.4%
same,growth at 10 µM,U-251,94.3%
same,growth at 10 µM,LOX IMVI,97.5%
same,growth at 10 µM,Malme-3M,108%
same,growth at 10 µM,M14,96.3%
same,growth at 10 µM,MDA-MB-435,99.6%
same,growth at 10 µM,SK-MEL-2,92.1%
same,growth at 10 µM,SK-MEL-28,104%
same,growth at 10 µM,SK-MEL-5,36.9%
same,growth at 10 µM,UACC-257,89.7%
same,growth at 10 µM,UACC-62,81.7%
same,growth at 10 µM,IGROV-1,98.4%
same,growth at 10 µM,OVCAR-3,109%
same,growth at 10 µM,OVCAR-4,99.7%
same,growth at 10 µM,OVCAR-5,91.6%
same,growth at 10 µM,OVCAR-8,88%
same,growth at 10 µM,NCI/ADR-RES,87.3%
same,growth at 10 µM,SK-OV-3,93.3%
same,growth at 10 µM,786-0,84%
same,growth at 10 µM,A498,74.2%
same,growth at 10 µM,ACHN,88%
same,growth at 10 µM,CAKI-1,77.3%
same,growth at 10 µM,RXF 393,81.5%
same,growth at 10 µM,SN12C,83%
same,growth at 10 µM,TK-10,87.1%
same,growth at 10 µM,UO-31,63.6%
same,growth at 10 µM,PC-3,85.8%
same,growth at 10 µM,DU-145,105%
same,growth at 10 µM,MCF7,85%
same,growth at 10 µM,MDA-MB-231,86.5%
same,growth at 10 µM,[1],99%
same,growth at 10 µM,BT-549,79.1%
same,growth at 10 µM,T47D,79.3%
same,growth at 10 µM,MDA-MB-468,82.8%
same,inhibition of growth at 10 µM,[2],1.18%
same,growth at 10 µM,CCRF-CEM,83.9%
same,growth at 10 µM,HL-60(TB),74.9%
same,growth at 10 µM,K562,86.4%
same,growth at 10 µM,MOLT-4,82.8%
same,growth at 10 µM,[3],73.9%
same,growth at 10 µM,SR,80.9%
same,growth at 10 µM,A549,86.7%
same,growth at 10 µM,EKVX,101%
same,growth at 10 µM,HOP-62,98.5%
same,growth at 10 µM,HOP-92,79.6%
same,growth at 10 µM,NCI-H226,93.1%
same,growth at 10 µM,NCI-H23,95.3%
same,growth at 10 µM,NCI-H322M,96.9%
same,growth at 10 µM,NCI-H460,107%
same,growth at 10 µM,NCI-H522,82.5%
same,growth at 10 µM,COLO 205,93.5%
same,growth at 10 µM,HCC 2998,101%
same,growth at 10 µM,HCT-116,96.4%
same,growth at 10 µM,HCT-15,94.5%
same,growth at 10 µM,HT-29,99.4%
same,growth at 10 µM,KM12,109%
same,growth at 10 µM,SW-620,104%
same,growth at 10 µM,SF-268,97.3%
same,growth at 10 µM,SF-295,102%
